From ChEMBL document CHEMBL5357072, “Structural Modification of Noscapine via Photoredox/Nickel Dual Catalysis for the Discovery of S-Phase Arresting Agents” (ACS Med Chem Lett, 2024)

Tested on: NB-4
Test: Antiproliferative activity against human NB4 cells assessed as cell growth inhibition at 10 uM incubated for 48 hrs by CCK8 assay relative to control
Type: functional
Conditions: read-out: GI
How it was run: (§1)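 Single-concentration screen of six cancer cell lines. Cells were exposed to 10 μM compound and growth was measured by CCK-8 assay. Results are reported as inhibition rate at 10 μM.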

| Compound | inhibition of growth at 10 µM [%] |
| --- | --- |
| COc1ccc2c(c1OC)C(=O)O[C@@H]2[C@H]1c2c(c(CC3CCCCC3)c3c(c2OC)OCO3)CCN1C(=O)OC(C)(C)C | < 5 |
| COc1ccc2c(c1OC)C(=O)O[C@@H]2[C@H]1c2c(c(CC3CCN(C(=O)OC(C)(C)C)CC3)c3c(c2OC)OCO3)CCN1C(=O)OC(C)(C)C | 37.3 |
| Nc1ccn([C@@H]2O[C@H](CO)[C@@H](O)C2(F)F)c(=O)n1 [GEMCITABINE] | 95.7 |
| COc1ccc2c(c1OC)C(=O)O[C@@H]2[C@H]1c2c(c(C3CCN(C(=O)OC(C)(C)C)CC3)c3c(c2OC)OCO3)CCN1C(=O)OC(C)(C)C | 21.2 |
| COc1ccc2c(c1OC)C(=O)O[C@@H]2[C@H]1c2c(c(CC3CN(C(=O)OC(C)(C)C)C3)c3c(c2OC)OCO3)CCN1C(=O)OC(C)(C)C | 63.1 |
| COc1ccc2c(c1OC)C(=O)O[C@@H]2[C@H]1c2c(c(CC3(F)CN(C(=O)OC(C)(C)C)C3)c3c(c2OC)OCO3)CCN1C(=O)OC(C)(C)C | 42.5 |
| COc1ccc2c(c1OC)C(=O)O[C@@H]2[C@H]1c2c(c(CC3CC3)c3c(c2OC)OCO3)CCN1C(=O)OC(C)(C)C | 8.2 |

Tested on: MOLM-13
Test: Antiproliferative activity against human MOLM-13 cells assessed as cell growth inhibition at 10 uM incubated for 48 hrs by CCK8 assay relative to control
Type: functional
Conditions: read-out: GI
How it was run: as §1

| Compound | inhibition of growth at 10 µM [%] |
| --- | --- |
| COc1ccc2c(c1OC)C(=O)O[C@@H]2[C@H]1c2c(c(CC3CCCCC3)c3c(c2OC)OCO3)CCN1C(=O)OC(C)(C)C | 29.3 |
| COc1ccc2c(c1OC)C(=O)O[C@@H]2[C@H]1c2c(c(CC3CCN(C(=O)OC(C)(C)C)CC3)c3c(c2OC)OCO3)CCN1C(=O)OC(C)(C)C | 58.1 |
| Nc1ccn([C@@H]2O[C@H](CO)[C@@H](O)C2(F)F)c(=O)n1 [GEMCITABINE] | 74.1 |
| COc1ccc2c(c1OC)C(=O)O[C@@H]2[C@H]1c2c(c(C3CCN(C(=O)OC(C)(C)C)CC3)c3c(c2OC)OCO3)CCN1C(=O)OC(C)(C)C | 62.9 |
| COc1ccc2c(c1OC)C(=O)O[C@@H]2[C@H]1c2c(c(CC3CN(C(=O)OC(C)(C)C)C3)c3c(c2OC)OCO3)CCN1C(=O)OC(C)(C)C | 59 |
| COc1ccc2c(c1OC)C(=O)O[C@@H]2[C@H]1c2c(c(CC3(F)CN(C(=O)OC(C)(C)C)C3)c3c(c2OC)OCO3)CCN1C(=O)OC(C)(C)C | 61.5 |
| COc1ccc2c(c1OC)C(=O)O[C@@H]2[C@H]1c2c(c(CC3CC3)c3c(c2OC)OCO3)CCN1C(=O)OC(C)(C)C | 43.6 |

Tested on: JeKo-1
Test: Antiproliferative activity against human JeKo-1 cells assessed as cell growth inhibition at 10 uM incubated for 48 hrs by CCK8 assay relative to control
Type: functional
Conditions: read-out: GI
How it was run: as §1

| Compound | inhibition of growth at 10 µM [%] |
| --- | --- |
| COc1ccc2c(c1OC)C(=O)O[C@@H]2[C@H]1c2c(c(CC3CCCCC3)c3c(c2OC)OCO3)CCN1C(=O)OC(C)(C)C | < 5 |
| COc1ccc2c(c1OC)C(=O)O[C@@H]2[C@H]1c2c(c(CC3CCN(C(=O)OC(C)(C)C)CC3)c3c(c2OC)OCO3)CCN1C(=O)OC(C)(C)C | 22.7 |
| Nc1ccn([C@@H]2O[C@H](CO)[C@@H](O)C2(F)F)c(=O)n1 [GEMCITABINE] | 65.2 |
| COc1ccc2c(c1OC)C(=O)O[C@@H]2[C@H]1c2c(c(C3CCN(C(=O)OC(C)(C)C)CC3)c3c(c2OC)OCO3)CCN1C(=O)OC(C)(C)C | 22.3 |
| COc1ccc2c(c1OC)C(=O)O[C@@H]2[C@H]1c2c(c(CC3CN(C(=O)OC(C)(C)C)C3)c3c(c2OC)OCO3)CCN1C(=O)OC(C)(C)C | 48 |
| COc1ccc2c(c1OC)C(=O)O[C@@H]2[C@H]1c2c(c(CC3(F)CN(C(=O)OC(C)(C)C)C3)c3c(c2OC)OCO3)CCN1C(=O)OC(C)(C)C | 43.9 |
| COc1ccc2c(c1OC)C(=O)O[C@@H]2[C@H]1c2c(c(CC3CC3)c3c(c2OC)OCO3)CCN1C(=O)OC(C)(C)C | < 5 |

Tested on: A549
Test: Antiproliferative activity against human A549 cells assessed as cell growth inhibition at 10 uM incubated for 48 hrs by CCK8 assay relative to control
Type: functional
Conditions: read-out: GI
How it was run: as §1

| Compound | inhibition of growth at 10 µM [%] |
| --- | --- |
| COc1ccc2c(c1OC)C(=O)O[C@@H]2[C@H]1c2c(c(CC3CCCCC3)c3c(c2OC)OCO3)CCN1C(=O)OC(C)(C)C | < 5 |
| COc1ccc2c(c1OC)C(=O)O[C@@H]2[C@H]1c2c(c(CC3CCN(C(=O)OC(C)(C)C)CC3)c3c(c2OC)OCO3)CCN1C(=O)OC(C)(C)C | < 5 |
| Nc1ccn([C@@H]2O[C@H](CO)[C@@H](O)C2(F)F)c(=O)n1 [GEMCITABINE] | 62.3 |
| COc1ccc2c(c1OC)C(=O)O[C@@H]2[C@H]1c2c(c(C3CCN(C(=O)OC(C)(C)C)CC3)c3c(c2OC)OCO3)CCN1C(=O)OC(C)(C)C | 14.7 |
| COc1ccc2c(c1OC)C(=O)O[C@@H]2[C@H]1c2c(c(CC3CN(C(=O)OC(C)(C)C)C3)c3c(c2OC)OCO3)CCN1C(=O)OC(C)(C)C | 10.6 |
| COc1ccc2c(c1OC)C(=O)O[C@@H]2[C@H]1c2c(c(CC3(F)CN(C(=O)OC(C)(C)C)C3)c3c(c2OC)OCO3)CCN1C(=O)OC(C)(C)C | < 5 |
| COc1ccc2c(c1OC)C(=O)O[C@@H]2[C@H]1c2c(c(CC3CC3)c3c(c2OC)OCO3)CCN1C(=O)OC(C)(C)C | < 5 |

Tested on: HeLa
Test: Antiproliferative activity against human HeLa cells assessed as cell growth inhibition at 10 uM incubated for 48 hrs by CCK8 assay relative to control
Type: functional
Conditions: read-out: GI
How it was run: as §1

| Compound | inhibition of growth at 10 µM [%] |
| --- | --- |
| COc1ccc2c(c1OC)C(=O)O[C@@H]2[C@H]1c2c(c(CC3CCCCC3)c3c(c2OC)OCO3)CCN1C(=O)OC(C)(C)C | < 5 |
| COc1ccc2c(c1OC)C(=O)O[C@@H]2[C@H]1c2c(c(CC3CCN(C(=O)OC(C)(C)C)CC3)c3c(c2OC)OCO3)CCN1C(=O)OC(C)(C)C | < 5 |
| Nc1ccn([C@@H]2O[C@H](CO)[C@@H](O)C2(F)F)c(=O)n1 [GEMCITABINE] | 61.4 |
| COc1ccc2c(c1OC)C(=O)O[C@@H]2[C@H]1c2c(c(C3CCN(C(=O)OC(C)(C)C)CC3)c3c(c2OC)OCO3)CCN1C(=O)OC(C)(C)C | 17.5 |
| COc1ccc2c(c1OC)C(=O)O[C@@H]2[C@H]1c2c(c(CC3CN(C(=O)OC(C)(C)C)C3)c3c(c2OC)OCO3)CCN1C(=O)OC(C)(C)C | < 5 |
| COc1ccc2c(c1OC)C(=O)O[C@@H]2[C@H]1c2c(c(CC3(F)CN(C(=O)OC(C)(C)C)C3)c3c(c2OC)OCO3)CCN1C(=O)OC(C)(C)C | 8.57 |
| COc1ccc2c(c1OC)C(=O)O[C@@H]2[C@H]1c2c(c(CC3CC3)c3c(c2OC)OCO3)CCN1C(=O)OC(C)(C)C | < 5 |

Tested on: U-251
Test: Antiproliferative activity against human U-251 cells assessed as cell growth inhibition at 10 uM incubated for 48 hrs by CCK8 assay relative to control
Type: functional
Conditions: read-out: GI
How it was run: as §1

| Compound | inhibition of growth at 10 µM [%] |
| --- | --- |
| COc1ccc2c(c1OC)C(=O)O[C@@H]2[C@H]1c2c(c(CC3CCCCC3)c3c(c2OC)OCO3)CCN1C(=O)OC(C)(C)C | < 5 |
| COc1ccc2c(c1OC)C(=O)O[C@@H]2[C@H]1c2c(c(CC3CCN(C(=O)OC(C)(C)C)CC3)c3c(c2OC)OCO3)CCN1C(=O)OC(C)(C)C | < 5 |
| Nc1ccn([C@@H]2O[C@H](CO)[C@@H](O)C2(F)F)c(=O)n1 [GEMCITABINE] | 69.7 |
| COc1ccc2c(c1OC)C(=O)O[C@@H]2[C@H]1c2c(c(C3CCN(C(=O)OC(C)(C)C)CC3)c3c(c2OC)OCO3)CCN1C(=O)OC(C)(C)C | < 5 |
| COc1ccc2c(c1OC)C(=O)O[C@@H]2[C@H]1c2c(c(CC3CN(C(=O)OC(C)(C)C)C3)c3c(c2OC)OCO3)CCN1C(=O)OC(C)(C)C | < 5 |
| COc1ccc2c(c1OC)C(=O)O[C@@H]2[C@H]1c2c(c(CC3(F)CN(C(=O)OC(C)(C)C)C3)c3c(c2OC)OCO3)CCN1C(=O)OC(C)(C)C | < 5 |
| COc1ccc2c(c1OC)C(=O)O[C@@H]2[C@H]1c2c(c(CC3CC3)c3c(c2OC)OCO3)CCN1C(=O)OC(C)(C)C | < 5 |
